In data set [1] the target is T1, StAR-related lipid transfer protein 3 (Homo sapiens, UniProt Q14849).
T1 sequence (Q14849 whole entry): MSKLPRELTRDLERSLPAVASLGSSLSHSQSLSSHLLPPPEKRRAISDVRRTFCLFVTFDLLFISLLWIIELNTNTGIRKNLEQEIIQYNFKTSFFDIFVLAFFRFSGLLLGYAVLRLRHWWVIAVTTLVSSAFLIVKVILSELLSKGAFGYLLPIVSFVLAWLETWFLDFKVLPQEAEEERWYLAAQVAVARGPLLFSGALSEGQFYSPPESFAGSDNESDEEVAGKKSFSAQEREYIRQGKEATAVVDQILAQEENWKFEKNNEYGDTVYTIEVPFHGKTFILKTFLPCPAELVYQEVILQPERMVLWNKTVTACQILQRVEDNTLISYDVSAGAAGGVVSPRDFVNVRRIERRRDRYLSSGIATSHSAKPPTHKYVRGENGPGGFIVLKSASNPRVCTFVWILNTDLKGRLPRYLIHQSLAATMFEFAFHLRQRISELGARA
Briefly: Inhibition of recombinant human His-tagged StAR-related lipid transfer protein 3 START domain expressed in Escherichia coli BL21(DE3) cells assessed as reduction of protein interaction with cholesterol using 3-hexanoyl-NBD Cholesterol as substrate incubated for 5 mins by competition binding fluorescent assay. In short, it runs like this:
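Competition binding fluorescent assay of cholesterol binding to STARD3, adapted from Tsujishita and Hurley; STARD3 used at 5 μM, selected from a binding titration curve as giving 55.9% completely bound state; IC50 determined.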

For data set [2], the system named is MCF7. Briefly: Antiproliferative activity against human MCF7 cells after 96 hrs by Cell Titer-Glo based luminescence assay. To be noted: MCF7, 96 h. The class given is functional. On the technique in general: ATP-based viability assays read luminescence as a measure of living cells.
The subject of data set [3] is MDA-MB-231. Briefly: Antiproliferative activity against human MDA-MB-231 after 96 hrs by Cell Titer-Glo based luminescence assay. To be noted: MDA-MB-231, 96 h. The class given is functional.
Data set [4] relates to HCT-116. Briefly: Antiproliferative activity against human HCT116 cells after 96 hrs by Cell Titer-Glo based luminescence assay. The format is functional. To be noted: HCT-116, 96 h.
For data set [5], the system named is MCF7. Briefly: Anticlonogenic activity against human MCF7 cells assessed as reduction in cell proliferation after 10 days with replacement of medium for every 3 days by crystal violet staining based visual analysis. The class given is functional. In short, it runs like this:
(§1)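 MCF7, MDA-MB-231 and HCT-116 cells treated with a range of inhibitor concentrations, grown until colonies became visible; colony forming efficiency scored by visual inspection.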

Data set [6] has as its system MDA-MB-231. Briefly: Anticlonogenic activity against human MDA-MB-231 cells assessed as reduction in cell proliferation after 10 days with replacement of medium for every 3 days by crystal violet staining based visual analysis. The class given is functional. In short, it runs like this:
as §1

Data set [7] has as its system HCT-116. Briefly: Anticlonogenic activity against human HCT116 cells assessed as reduction in cell proliferation after 10 days with replacement of medium for every 3 days by crystal violet staining based visual analysis. The class given is functional. In short, it runs like this: as §1
For data set [8], the target named is T2, StAR-related lipid transfer protein 3 (Mus musculus) (UniProt Q61542).
T2 sequence (whole entry): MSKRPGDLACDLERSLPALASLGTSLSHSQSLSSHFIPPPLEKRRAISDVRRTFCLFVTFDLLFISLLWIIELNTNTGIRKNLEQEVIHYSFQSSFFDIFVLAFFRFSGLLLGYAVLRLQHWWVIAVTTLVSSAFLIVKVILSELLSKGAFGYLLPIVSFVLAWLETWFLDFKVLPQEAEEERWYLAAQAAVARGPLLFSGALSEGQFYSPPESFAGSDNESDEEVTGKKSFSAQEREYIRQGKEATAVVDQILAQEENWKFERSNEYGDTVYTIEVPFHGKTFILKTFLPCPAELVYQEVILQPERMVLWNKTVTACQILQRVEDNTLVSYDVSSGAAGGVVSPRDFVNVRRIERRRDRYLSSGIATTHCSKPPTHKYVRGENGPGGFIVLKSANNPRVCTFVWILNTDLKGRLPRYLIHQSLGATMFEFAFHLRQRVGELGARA
Briefly: Induction of STARD3 degradation in cycloheximide treated mouse NIH/3T3 cells at 100 uM incubated for 24 hrs followed by addition of cycloheximide and measured after 12 hrs by Western blot analysis. In short, it runs like this: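 NIH3T3 fibroblasts pretreated with 100 μM inhibitor for 24 h, then given cycloheximide 10 μg/mL and harvested at timed points (hours); STARD3 protein followed by Western blot to track degradation kinetics.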
A general note: Immunoblotting shows a protein as a band on a membrane.

Data set [9] deals with NIH3T3. Briefly: Effect on STARD3 mRNA level in mouse NIH/3T3 cells at 0 to 100 uM incubated for 48 hrs by RT-PCR method. The class given is ADME, cell-based. To be noted: nih3t3, 48 h. An outline of the steps: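 NIH3T3 fibroblasts exposed to two inhibitor concentrations for 48 h; STARD3 mRNA level then measured.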
In data set [10] the target is T3, StAR-related lipid transfer protein 3 (Homo sapiens) (UniProt Q14849).
T3 sequence (whole entry): T1 sequence (Q14849 whole entry)
Briefly: Inhibition of STARD3 in human MDA-MB-231 cells assessed as increase in FAK protein level at 100 uM incubated for 24 hrs by Western blot analysis. The class given is cell-based. An outline of the steps:
(§2)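 MDA-MB-231 cells treated with 100 μM inhibitor for 24 and 48 h; total FAK and pTyr397-FAK levels assessed by Western blot against untreated cells.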

For data set [11], the target named is T3, StAR-related lipid transfer protein 3 (Homo sapiens). Briefly: Inhibition of STARD3 in human MDA-MB-231 cells assessed as increase in FAK protein level at 100 uM incubated for 48 hrs by Western blot analysis. The class given is cell-based. In short, it runs like this: as §2
The target is the same in data set [12]. Briefly: Inhibition of STARD3 in human MDA-MB-231 cells assessed as increase in phosphorylated FAK protein level at Tyr397 residue at 100 uM incubated for 24 hrs by Western blot analysis. The format is cell-based. In short, it runs like this:
as §2

For data set [13] the target is unchanged. Briefly: Inhibition of STARD3 in human MDA-MB-231 cells assessed as increase in phosphorylated FAK protein level at Tyr397 residue at 100 uM incubated for 48 hrs by Western blot analysis. The format is cell-based. An outline of the steps: as §2

This is an account of results in ChEMBL document CHEMBL4433212, “First-of-its-kind STARD3 Inhibitor: In Silico Identification and Biological Evaluation as Anticancer Agent” (ACS Med Chem Lett, 2019).

Activity calls are given as the source filed them. The rule behind the calls is not given here.

The IC50 is the concentration at which inhibition is half-maximal.

Regarding `O=C(COC(=O)c1ccc(-c2ccc(O)cc2)cc1)NCc1ccc(F)cc1`, in data set [1], the IC50 is over 100 µM.
As for `O=C(/C=C/c1ccccc1F)Nc1ccc(N2CCNC(=O)C2)c(Cl)c1`, the IC50 in [1] is over 100 µM.
On the same count and under the same terms, under `O=C1CN(c2ccc(NC(=O)c3csc(-c4cccc(Cl)c4)n3)cn2)CCN1` stands over 100 µM.
`O=c1nc(/C=C/c2ccc(O)c([N+](=O)[O-])c2)[nH]c2c1CCN(Cc1ccccc1)C2`: the half-maximal inhibitory concentration (IC50) was 35 µM in [1], 106 µM in data set [2], 49.7 µM in [3] and 70.7 µM in data set [4]. The Activity entry was “Dose-dependent effect” in [5], “Dose-dependent effect” in [6], “Dose-dependent effect” in data set [7] and “Non-Toxic” in data set [9]. In addition, the outcome in [8] was Active. Further, the inhibition entry in data set [10], in data set [11], in data set [12] and in data set [13] was “Active” throughout.
